# From ChEMBL document CHEMBL3351231, “Structure and antimicrobial activity of phloroglucinol derivatives from Achyrocline satureioides” (2015)
# Assays:
# [1] = system: Staphylococcus aureus; experiment: Antimicrobial activity against methicillin-sensitive Staphylococcus aureus ATCC 25923 after 24 hrs by broth microdilution method; details: ATCC 25923, 24 h
# [2] = system: Enterococcus faecalis; experiment: Antimicrobial activity against Enterococcus faecalis ATCC 29212 after 24 hrs by broth microdilution method; format: functional; details: ATCC 29212, 24 h
# In short: (§1)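 Strains kept at −80 °C in BHI broth with 20% glycerol and revived on BHI at 37 °C overnight. NCCLS standard broth microdilution with 1:2 serial dilutions from 1 to 128 μM and an inoculum of 1 × 10⁵ CFU/mL. Ampicillin and kanamycin served as controls.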
# [3] = system: Escherichia coli; experiment: Antimicrobial activity against Escherichia coli ATCC 35218 after 24 hrs by broth microdilution method; format: functional; details: ATCC 35218, 24 h
# In short: as §1
# [4] = system: Staphylococcus aureus; experiment: Antimicrobial activity against methicillin-resistant and vancomycin-intermediate Staphylococcus aureus NRS402 after 24 hrs by broth microdilution method; format: functional; details: NRS402, 24 h
# In short: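 Broth microdilution per NCCLS standard; strain stored at -80 °C in BHI broth with 20% glycerol, revived on BHI at 37 °C overnight. […] Ampicillin and kanamycin included as controls.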
# [5] = system: Saccharomyces cerevisiae; experiment: Antimicrobial activity against Saccharomyces cerevisiae BY4741 after 24 hrs by broth microdilution method; format: functional; details: BY4741, 24 h
# [6] = system: Candida albicans; experiment: Antimicrobial activity against Candida albicans […] after 24 hrs by broth microdilution method; format: functional
# [7] = system: Nakaseomyces glabratus; experiment: Antimicrobial activity against Candida glabrata ATCC 9984 after 24 hrs by broth microdilution method; format: functional; details: ATCC 9984, 24 h
SMILES,MIC [1] [µM],MIC [2] [µM],MIC [3] [µM],MIC [4] [µM],MIC [5] [µM],MIC [6] [µM],MIC [7] [µM]
CCc1oc(OC)c(Cc2c(O)c3c(c(C(=O)[C@@H](C)CC)c2O)OC(C)(C)C=C3)c(=O)c1C,> 128,> 128,> 128,> 128,,,
CCc1oc(=O)c(Cc2c(O)c3c(c(C(=O)[C@@H](C)CC)c2O)OC(C)(C)C=C3)c(O)c1C,64,> 128,> 128,64,> 128,> 128,> 128
C=C(C)[C@@H]1Cc2c(O)c(Cc3c(O)c(C)c(CC)oc3=O)c(O)c(C(=O)[C@@H](C)CC)c2O1,32,64,> 128,64,> 128,> 128,> 128
CCc1oc(=O)c(Cc2c(O)c3c(c(C(=O)[C@@H](C)CC)c2O)OC(C)(C)[C@@H](O)C3)c(O)c1C,> 128,> 128,> 128,> 128,> 128,> 128,> 128
C=C(C)C(O)Cc1c(O)c(C(=O)[C@@H](C)CC)c2oc3c4c(c(C(=O)[C@@H](C)CC)c(O)c3c2c1O)OC(C)(C)C=C4 (some centres not stated),32,64,> 128,32,> 128,> 128,> 128
CCc1oc(=O)c(Cc2c(O)c(CC=C(C)C)c(O)c(C(=O)[C@@H](C)CC)c2O)c(O)c1C,8,64,> 128,8,> 128,> 128,> 128
CCc1oc(OC)c(Cc2c(O)c(C(=O)[C@@H](C)CC)c3c(c2OC)C=CC(C)(C)O3)c(=O)c1C,> 128,> 128,> 128,> 128,,,
CCc1oc(=O)c(Cc2c(O)c(C(=O)[C@@H](C)CC)c3c(c2OC)C=CC(C)(C)O3)c(OC)c1C,> 128,> 128,> 128,> 128,,,
CCc1oc(=O)c(Cc2c(OC(C)=O)c3c(c(C(=O)[C@@H](C)CC)c2OC(C)=O)OC(C)(C)C=C3)c(OC(C)=O)c1C,> 128,> 128,> 128,> 128,,,
CCc1oc(=O)c(Cc2c(O)c3c(c(C(=O)[C@@H](C)CC)c2O)OC(C)(C)CC3)c(O)c1C,> 128,> 128,> 128,> 128,,,
CCc1oc(=O)c(Cc2c(O)c(C(=O)[C@@H](C)CC)c3c(c2O)C2OC2C(C)(C)O3)c(O)c1C (some centres not stated),> 128,> 128,> 128,> 128,,,
CCc1oc(=O)c(Cc2c(O)c3c(c(C(=O)[C@@H](C)CC)c2O)OC(C)(C)C(Br)=C3)c(O)c1C,16,> 128,> 128,8,,,
CCc1[nH]c(=O)c(Cc2c(O)c3c(c(C(=O)[C@@H](C)CC)c2O)OC(C)(C)C=C3)c(O)c1C,32,> 128,> 128,32,,,
CCc1oc(=O)c(Cc2c(O)c3c(c(C(=O)[C@@H](C)CC)c2O)OC(C(C)(C)O)C3)c(O)c1C (some centres not stated),> 128,> 128,> 128,> 128,,,
CCc1oc(=O)c(Cc2c(O)c(CCC(C)C)c(O)c(C(=O)[C@@H](C)CC)c2O)c(O)c1C,4,32,> 128,4,,,
C=C(C)C(O)Cc1c(O)c(C(=O)C(C)CC)c(O)c2c1oc1c(C(=O)C(C)CC)c(O)c(CC=C(C)C)c(O)c12 (configuration not stated) [ACHYROFURAN],< 1,2,> 128,< 1,> 128,> 128,> 128
CC1(C)S[C@@H]2[C@H](NC(=O)[C@H](N)c3ccccc3)C(=O)N2[C@H]1C(=O)O [AMPICILLIN],< 1,8.8,> 128,120,,,
COc1c(-c2ccccc2)oc2c(OC)c(O)cc(O)c2c1=O [GNAPHALIIN],> 128,> 128,> 128,> 128,> 128,> 128,> 128
NC[C@H]1O[C@H](O[C@H]2[C@H](O)[C@@H](O[C@H]3O[C@H](CO)[C@@H](O)[C@H](N)[C@H]3O)[C@H](N)C[C@@H]2N)[C@H](O)[C@@H](O)[C@@H]1O [KANAMYCIN],2.8,360,> 128,240,,,
